# Compound activity: PubChem BioAssay, several laboratories
# Shown are actives, neighbours in structure and some others; about 0.89% of the full set was active somewhere.
# Arr AP2 block – inhibitors of beta-arrestin/AP2 binding, primary screen, biochemical, GPCR trafficking, flow cytometry; beta-arrestin 1 C-terminal peptide binding to AP2 beta2-adaptin appendage (human); FITC-arrestin peptide / GST-AP2 beads; AP2 beta2 appendage carries R879A mutation; inhibition, % at 10 µM; actives 0.31% (n = 340,000); AID 504490, 2011;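 active = inhibition above a set limit, near 3 SD of compounds lacking own fluorescence, cut at about 54% in these data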;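 note: plate controls were DMSO wells for no effect and 5 µM unlabelled arrestin peptide for full effect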
#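 System: GST-AP2 R879A glutathione beads. Medium: PBS with 0.05% Tween 20 and 0.1% BSA. Also added: FITC-arrestin peptide, 50 nM. Incubation: 12 min plus 1 h, RT. Measured by: high-throughput flow cytometry of beads, ex 488, em 535 nm. Evaluation: percent drop in bead-associated FITC signal.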
# hiPSC survival – enhancers of single-cell hiPSC survival, primary screen, ATPlite luminescence. 100% = ROCK inhibitor wells, 0% = DMSO. survival enhancement, % at 20 µM. actives 0.044% (n = 360,000). AID 602274, 2012; in the data active = survival enhancement above about 18%;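 note: cells exposed to compounds for 16 hours before the ATP read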
# PG9 Ab binder – binders of HIV-1 gp120 antibody PG9, primary screen, biochemical, TR-FRET | AID 624416, 2012 | HIV-1 gp120 / PG9 antibody interaction | inhibition, % at 6.7 µM | TR-FRET gp120-PG9 antibody binding | actives 0.43% (n = 360,000); in the data active = inhibition above about 8.5%
# ABCB6 inh 2 – ABCB6 transporter inhibitors, primary screen, K562-ABCB6 cells, flow cytometry, MLPCN library. actives 0.19% (n = 360,000). K562-ABCB6 porphyrin accumulation, 1 h; active compounds read low. AID 602162, 2011. fluorescence ratio to DMSO, % at 10 µM;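 active = fluorescence ratio to DMSO below 75%, the collection mean minus 3 SD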;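 note: signal is porphyrin accumulated inside mitochondria; 100% equals median channel fluorescence of DMSO control wells; lower ratio means ABCB6 inhibition with less porphyrin fluorescence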
# PG9 binder conf – binders of anti-gp120 antibody PG9, confirmation, biochemical, TR-FRET; shares compounds with PG9 Ab binder; inhibition, % at 6.7 µM; actives 90% (n = 1,500); AID 651571, 2012; TR-FRET PG9 antibody binding; in the data active = inhibition above about 9%
# PGV04 counter – binders of control antibody PGV04, counter-screen for PG9 antibody binder project, biochemical, TR-FRET, distinct HIV envelope site; shares compounds with PG9 Ab binder; TR-FRET PGV04 antibody-gp120 binding; inhibition, % at 6.7 µM; actives 95% (n = 1,500); AID 651604, 2012; in the data active = inhibition above about 9.5%
# * hit, by the source's call; . = not tested or not shown.
SMILES,Arr AP2 block,hiPSC survival,PG9 Ab binder,ABCB6 inh 2,PG9 binder conf,PGV04 counter
O=c1oc(-c2ccccc2F)nc2c1cnn2-c1ccccc1,-1,-1,20*,94,49*,58*
O=C(NCc1ccccc1)[C@H]1CCCN1C(=O)[C@H]1CCCN1C(=O)c1ccc(F)cc1F,.,.,-1,.,.,.
Cc1cc(C)c2nc(-c3ccccn3)cc(C(=O)Nc3cc(C)on3)c2c1,-6,4,17*,95,19*,27*
Cc1nc(C(=O)Nc2ccccc2Cl)cc2c1[nH]c1ccccc12,-10,16,22*,96,12*,26*
CCc1nnc(NC(=O)c2ccc(Cl)c(S(=O)(=O)N3CCc4ccccc4C3)c2)s1,-7,0,20*,85,24*,34*
O=C(COC(=O)c1ccccc1C(=O)c1ccc(Cl)cc1)NC(c1ccccc1)c1ccccc1,10,-1,17*,97,25*,47*
COC(=O)C1=C(C)N(C)C(=NCc2ccc(C(F)(F)F)cc2)NC1c1cccc(F)c1 (stereo not given),.,.,-1,.,.,.
O=C(Cc1cccc2ccccc12)Nc1ccc(-c2cc3ccccc3oc2=O)cc1,7,-3,19*,88,35*,45*
CCOC(=O)N[C@H](C(=O)N1CCC[C@H]1C(=O)NCCc1ccccc1Cl)C1CCCCC1,.,.,-3,.,.,.
COC(=O)c1cc2c(c3c4cc(OC)ccc4n(S(=O)(=O)c4ccc(F)cc4)c13)C(=O)N(C)C2,.,.,1,.,.,.
Cn1c(/C=C/c2ccc(Cl)cc2)nc2ccccc2c1=O,-6,0,32*,96,4,7
COc1ccc(/C=C/C(=O)Oc2cccc(/C=N/NC(=O)COc3c(C)cccc3C)c2)cc1,26,-6,9.5*,99,11*,16*
CCC(=O)N1CCN(c2ccccc2NC(=O)c2cccc(C)c2)CC1,1,0,1,96,.,.
C/C(N)=C(/C#N)C(=O)CSc1nc2ccccc2c(=O)n1-c1ccc(C)c(Cl)c1,3,0,45*,103,39*,56*
Cc1sc2nc(SCC(=O)NCc3ccco3)[nH]c(=O)c2c1C,1,0,28*,103,29*,42*
C=CCCC[C@H]1OC(=O)[C@H](C)NC(=O)[C@H](C(C)C)NC(=O)[C@@H]2CCCN2C(=O)[C@H](Cc2ccccc2)OC(=O)[C@@H](C(C)C)N(C)C(=O)[C@H](C(C)C)NC(=O)C1(C)C,.,.,0,.,.,.
CCn1c(SCc2nc(-c3ccccc3)no2)nnc1-c1ccco1,-2,-1,15*,88,49*,61*
N#Cc1c(N)nc(SCC(=O)NC2CCCCC2)c(C#N)c1-c1ccc(Cl)cc1,11,-5,18*,102,26*,29*
COc1ccccc1CNc1ncnc2cc(Cl)ccc12,-5,1,90*,97,91*,93*
COc1ccccc1NC(=O)COC(=O)CC(C)(C)CC1=NS(=O)(=O)c2ccccc2N1,-4,0,0,98,.,.
Cc1cc2c(c(=O)o1)[C@@]1(C(=O)N(C)c3cccc(Br)c31)C1=C(CCCC1=O)O2,.,.,0,.,.,.
COc1ccc(Cc2nnc(SCC(=O)c3ccc(OC)cc3)o2)cc1,-10,1,-3,99,.,.
O=C1NC(c2ccc3c(c2)OCO3)c2c(-c3ccccc3)n[nH]c21 (stereo not given),.,.,0,.,.,.
CCOC(=O)C1=C(COC(=O)/C=C/c2ccc(OC)c(OC)c2)NC(=O)NC1C (stereo not given),7,0,1,93,.,.
CC(=O)N(Cc1ccccc1)c1nccs1,.,.,0,.,.,.
SMILES,Arr AP2 block,hiPSC survival,PG9 Ab binder,ABCB6 inh 2,PG9 binder conf,PGV04 counter
C=CCOc1c(CNc2ccc3[nH]c(=O)[nH]c3c2)cccc1OC,20,0,-3,95,.,.
COc1ccc(-c2ccc(NC(=O)c3ccc(Br)o3)cc2)nn1,-8,0,14*,96,13*,24*
CCOc1ccc(-n2c(SCC(=O)NCc3ccco3)nc3ccccc3c2=O)cc1,-3,5,17*,100,45*,53*
COc1ccc(-n2c(CSc3ccc(Cl)cc3)n[nH]c2=S)cc1,.,.,4,.,.,.
C[C@H]1CN(C(=O)OC(C)(C)C)CCN1c1ccc(Br)c(C#N)c1,.,.,0,.,.,.
COc1ccc2nc(-c3ccccc3)[nH]c(=O)c2c1,22,-1,54*,109,68*,77*
CCOC(=O)C1CCN(C(=O)COC(=O)CNC(=O)c2sc3ccccc3c2Cl)CC1,6,0,10*,94,12*,16*
Cc1ccccc1C(=O)N[C@@H](CC(C)C)C(=O)N1CCC[C@H]1C(=O)NCc1ccccc1,.,.,-1,.,.,.
CCc1ccc(NC(=O)CSc2nnc(-c3n[nH]c4ccccc34)n2-c2ccccc2)cc1,7,2,9.8*,95,15*,24*
S=c1[nH]nc(-c2ccccn2)n1/N=C/c1ccc(-c2ccccc2Br)o1,-15,4,15*,100,8,25*
CCCCOc1ccc(C(=O)Nn2c(-c3cccs3)nc3ccccc3c2=O)cc1,5,1,30*,98,37*,59*
CC1(O)C(=O)C2(C)C=CC1C1C(=O)N(c3ccccc3)C(=O)C12 (stereo not given),.,.,1,.,.,.
O=c1[nH]c2ccc(Cl)cc2c(O)c1Cc1ccccc1,-8,-1,9.0*,100,11*,14*
Cc1ccc(C(=O)C2=C(O)C(=O)N(Cc3cccnc3)C2c2ccc(OC(C)C)cc2)o1 (stereo not given),33,0,35*,95,44*,50*
NS(=O)(=O)c1ccc(CCNC(=O)c2cc(-c3ccccn3)nc3ccc(Br)cc23)cc1,-10,11,17*,91,31*,63*
COc1ccc(OCCCC(=O)OCC(=O)c2ccc3c(c2)NC(=O)CO3)cc1,-7,0,-1,86,.,.
O=C(NC1CCCC1)[C@@H]1CCCN1C(=O)[C@@H](NC(=O)N1CCOCC1)C1CCCCC1,.,.,-2,.,.,.
COc1ccc(Cc2nnc(SCC(=O)c3ccc4c(c3)NC(=O)CO4)o2)cc1,3,0,9.3*,100,13*,30*
c1ccc(Cc2nnc(Sc3ccccc3)c3ccccc23)cc1,-1,-1,29*,96,29*,36*
Nc1[nH]c(C(=O)c2ccccc2)c(-c2ccc3ccccc3c2)c1C(=O)NCc1ccc(F)cc1,.,.,-1,.,.,.
CCOC(=O)CNC(=O)CSc1nc(C(C)C)nc2c1cnn2-c1ccccc1,.,6,8.6*,100,10*,15*
